ChEMBL document CHEMBL1221342, “Synthesis and in vitro antitumor activity of new 4,5-dihydropyrazole derivatives” (Bioorg Med Chem, 2010)

Tests used:
NCI-H460 = test: Cytotoxicity against human NCI-H460 cells after 72 hrs by SRB assay; assay type: functional, cell-based; conditions: NCI-H460, 72 h
In short: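 NCI-H460 (ATCC) cells seeded in 96-well plates in growth medium. Scalar drug concentrations added 24 h after plating, then 72 h exposure. Surviving cells stained with sulforhodamine B, OD read at 570 nm. IC50 (50% growth inhibition) fitted from dose–response curves. Mean ± SE of at least three independent experiments.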

SF-295 = test: Growth inhibition of human SF295 cells after 48 hrs by SRB assay; assay type: functional; conditions: SF-295, 48 h
In short: (§1)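 NCI 60-cell-line screen. Cells grown in RPMI1640 with 5% fetal calf serum and 2 mM L-glutamine, with inoculum density set by cell line. Preincubated 24 h, then given compound in DMSO at 10^-4 to 10^-8 M (five 10-fold steps) for 48 h continuous exposure. Growth measured by SRB protein assay. GI50, TGI and LC50 reported as –log molar.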

HCT-15 = test: Growth inhibition of human HCT15 cells after 48 hrs by SRB assay; assay type: functional; conditions: HCT-15, 48 h; in short: as §1
SW-620 = test: Growth inhibition of human SW620 cells after 48 hrs by SRB assay; assay type: functional; conditions: SW-620, 48 h; in short: as §1
CAKI-1 = test: Growth inhibition of human Caki1 cells after 48 hrs by SRB assay; assay type: functional; conditions: CAKI-1, 48 h; in short: as §1
M14 = test: Growth inhibition of human M14 cells after 48 hrs by SRB assay; assay type: functional; conditions: M14, 48 h; in short: as §1
OVCAR-8 = test: Growth inhibition of human OVCAR8 cells after 48 hrs by SRB assay; assay type: functional; conditions: OVCAR-8, 48 h; in short: as §1
BT-549 = test: Growth inhibition of human BT549 cells after 48 hrs by SRB assay; assay type: functional; conditions: BT-549, 48 h; in short: as §1
NCI-H322M = test: Growth inhibition of human NCI-H322M cells after 48 hrs by SRB assay; assay type: functional; in short: as §1
SF-539 = test: Growth inhibition of human SF539 cells after 48 hrs by SRB assay; assay type: functional; conditions: SF-539, 48 h; in short: as §1
SR = test: Growth inhibition of human SR cells after 48 hrs by SRB assay; assay type: functional; in short: as §1
PC-3 = test: Growth inhibition of human PC3 cells after 48 hrs by SRB assay; assay type: functional; conditions: PC-3, 48 h; in short: as §1
MOLT-4 = test: Growth inhibition of human MOLT4 cells after 48 hrs by SRB assay; assay type: functional; conditions: MOLT-4, 48 h; in short: as §1
[1] = Growth inhibition of human […] cells after 48 hrs by SRB assay; assay type: functional; in short: as §1
K562 = test: Growth inhibition of human K562 cells after 48 hrs by SRB assay; assay type: functional; conditions: K562, 48 h; in short: as §1
OVCAR-4 = test: Growth inhibition of human OVCAR4 cells after 48 hrs by SRB assay; assay type: functional; conditions: OVCAR-4, 48 h; in short: as §1
Malme-3M = test: Growth inhibition of human MALME-3M cells after 48 hrs by SRB assay; assay type: functional; in short: as §1
U-251 = test: Growth inhibition of human U251 cells after 48 hrs by SRB assay; assay type: functional; conditions: U-251, 48 h; in short: as §1
COLO 205 = test: Growth inhibition of human COLO205 cells after 48 hrs by SRB assay; assay type: functional; conditions: COLO 205, 48 h; in short: as §1
UO-31 = test: Growth inhibition of human UO31 cells after 48 hrs by SRB assay; assay type: functional; conditions: UO-31, 48 h; in short: as §1
HT-29 = test: Growth inhibition of human HT-29 cells after 48 hrs by SRB assay; assay type: functional; conditions: HT-29, 48 h; in short: as §1
SNB-75 = test: Growth inhibition of human SNB75 cells after 48 hrs by SRB assay; assay type: functional; conditions: SNB-75, 48 h; in short: as §1
DU-145 = test: Growth inhibition of human DU145 cells after 48 hrs by SRB assay; assay type: functional; conditions: DU-145, 48 h; in short: as §1
NCI-H522 = test: Growth inhibition of human NCI-H522 cells after 48 hrs by SRB assay; assay type: functional; conditions: NCI-H522, 48 h; in short: as §1
MDA-MB-435 = test: Growth inhibition of human MDA-MB-435 cells after 48 hrs by SRB assay; assay type: functional; conditions: MDA-MB-435, 48 h; in short: as §1
SK-MEL-28 = test: Growth inhibition of human SK-MEL-28 cells after 48 hrs by SRB assay; assay type: functional; conditions: SK-MEL-28, 48 h; in short: as §1
SK-OV-3 = test: Growth inhibition of human SKOV3 cells after 48 hrs by SRB assay; assay type: functional; conditions: SK-OV-3, 48 h; in short: as §1
HCT-116 = test: Growth inhibition of human HCT116 cells after 48 hrs by SRB assay; assay type: functional; conditions: HCT-116, 48 h; in short: as §1
SK-MEL-2 = test: Growth inhibition of human SK-MEL-2 cells after 48 hrs by SRB assay; assay type: functional; conditions: SK-MEL-2, 48 h; in short: as §1
SK-MEL-5 = test: Growth inhibition of human SK-MEL-5 cells after 48 hrs by SRB assay; assay type: functional; conditions: SK-MEL-5, 48 h; in short: as §1
HOP-62 = test: Growth inhibition of human HOP62 cells after 48 hrs by SRB assay; assay type: functional; conditions: HOP-62, 48 h; in short: as §1
T47D = test: Growth inhibition of human T47D cells after 48 hrs by SRB assay; assay type: functional; in short: as §1
TK-10 = test: Growth inhibition of human TK10 cells after 48 hrs by SRB assay; assay type: functional; conditions: TK-10, 48 h; in short: as §1
CCRF-CEM = test: Growth inhibition of human CCRF-CEM cells after 48 hrs by SRB assay; assay type: functional; in short: as §1
SF-268 = test: Growth inhibition of human SF268 cells after 48 hrs by SRB assay; assay type: functional; conditions: SF-268, 48 h; in short: as §1
UACC-62 = test: Growth inhibition of human UACC62 cells after 48 hrs by SRB assay; assay type: functional; conditions: UACC-62, 48 h; in short: as §1
MCF7 = test: Growth inhibition of human MCF7 cells after 48 hrs by SRB assay; assay type: functional; conditions: MCF7, 48 h; in short: as §1

Compound: COc1cc(C2CC(c3ccc(N(C)C)cc3)=NN2C(C)=O)cc(OC)c1OC (configuration not stated)
- IC50 (NCI-H460): 1.8 µM
- GI50 (SF-295): 0.158 µM
- TGI (SF-295; read-out: pTGI (converted)): 0.631 µM
- GI50 (HCT-15): 0.631 µM
- GI50 (SW-620): 0.501 µM
- TGI (SW-620; read-out: pTGI (converted)): > 100 µM
- GI50 (CAKI-1): 0.501 µM
- TGI (CAKI-1; read-out: pTGI (converted)): > 100 µM
- GI50 (M14): 0.501 µM
- TGI (M14; read-out: pTGI (converted)): 2.51 µM
- GI50 (OVCAR-8): 5.01 µM
- TGI (OVCAR-8; read-out: pTGI (converted)): > 100 µM
- GI50 (BT-549): 2.51 µM
- TGI (BT-549; read-out: pTGI (converted)): > 100 µM
- GI50 (NCI-H322M): 3.98 µM
- TGI (NCI-H322M; read-out: pTGI (converted)): 63.1 µM
- GI50 (SF-539): 1 µM
- TGI (SF-539; read-out: pTGI (converted)): 5.01 µM
- GI50 (SR): 0.631 µM
- TGI (SR; read-out: pTGI (converted)): > 100 µM
- GI50 (PC-3): 0.501 µM
- TGI (PC-3; read-out: pTGI (converted)): > 100 µM
- GI50 (MOLT-4): 3.16 µM
- TGI (MOLT-4; read-out: pTGI (converted)): > 100 µM
- GI50 [1]: 3.16 µM
- TGI ([1]; read-out: pTGI (converted)): 15.8 µM
- GI50 (K562): 1.58 µM
- TGI (K562; read-out: pTGI (converted)): > 100 µM
- GI50 (OVCAR-4): 3.98 µM
- TGI (OVCAR-4; read-out: pTGI (converted)): > 100 µM
- GI50 (Malme-3M): > 100 µM
- TGI (Malme-3M; read-out: pTGI (converted)): > 100 µM
- GI50 (U-251): 0.631 µM
- TGI (U-251; read-out: pTGI (converted)): > 100 µM
- GI50 (COLO 205): 3.16 µM
- TGI (COLO 205; read-out: pTGI (converted)): 15.8 µM
- GI50 (UO-31): 2.51 µM
- TGI (UO-31; read-out: pTGI (converted)): > 100 µM
- GI50 (HT-29): 0.398 µM
- TGI (HT-29; read-out: pTGI (converted)): 15.8 µM
- GI50 (SNB-75): 0.794 µM
- TGI (SNB-75; read-out: pTGI (converted)): > 100 µM
- GI50 (DU-145): 2 µM
- TGI (DU-145; read-out: pTGI (converted)): 12.6 µM
- GI50 (NCI-H522): 0.631 µM
- TGI (NCI-H522; read-out: pTGI (converted)): 7.94 µM
- GI50 (MDA-MB-435): 0.2 µM
- TGI (MDA-MB-435; read-out: pTGI (converted)): 0.631 µM
- GI50 (SK-MEL-28): 15.8 µM
- TGI (SK-MEL-28; read-out: pTGI (converted)): > 100 µM
- GI50 (SK-OV-3): 3.98 µM
- TGI (SK-OV-3; read-out: pTGI (converted)): > 100 µM
- GI50 (HCT-116): 0.501 µM
- TGI (HCT-116; read-out: pTGI (converted)): 20 µM
- GI50 (SK-MEL-2): 7.94 µM
- TGI (SK-MEL-2; read-out: pTGI (converted)): > 100 µM
- GI50 (SK-MEL-5): 0.631 µM
- TGI (SK-MEL-5; read-out: pTGI (converted)): 12.6 µM
- GI50 (HOP-62): 0.794 µM
- TGI (HOP-62; read-out: pTGI (converted)): > 100 µM
- GI50 (T47D): 6.31 µM
- TGI (T47D; read-out: pTGI (converted)): > 100 µM
- GI50 (TK-10): 12.6 µM
- TGI (TK-10; read-out: pTGI (converted)): > 100 µM
- GI50 (CCRF-CEM): 2.51 µM
- TGI (CCRF-CEM; read-out: pTGI (converted)): > 100 µM
- GI50 (SF-268): 2.51 µM
- TGI (SF-268; read-out: pTGI (converted)): > 100 µM
- GI50 (UACC-62): 0.631 µM
- TGI (UACC-62; read-out: pTGI (converted)): > 100 µM
- GI50 (MCF7): 0.398 µM
- TGI (MCF7; read-out: pTGI (converted)): > 100 µM
